Key:
[1] = biological target: Mitogen-activated protein kinase 9 (Homo sapiens) (UniProt P45984); test: Inhibition of JNK2 assessed as residual enzyme activity at 10 uM relative to untreated control
Outline: (§1)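 Kinases of human origin, except CK1δ, which is rat. Run in 50 mM Tris/HCl pH 7.5, 0.1 mM EGTA, 0.1% 2-mercaptoethanol and 10 mM Mg acetate, with [γ-33P]ATP at 20 µM, 30 min at 21 °C. Acid-stopped and captured on P81 filters. Compound tested at 10 µM; residual % of uninhibited control, duplicate determinations.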

[2] = biological target: SRSF protein kinase 1 (Homo sapiens) (UniProt Q96SB4); test: Inhibition of SRPK1 assessed as residual enzyme activity at 10 uM relative to untreated control
Sequence of SRSF protein kinase 1 (Homo sapiens) (Q96SB4 whole entry): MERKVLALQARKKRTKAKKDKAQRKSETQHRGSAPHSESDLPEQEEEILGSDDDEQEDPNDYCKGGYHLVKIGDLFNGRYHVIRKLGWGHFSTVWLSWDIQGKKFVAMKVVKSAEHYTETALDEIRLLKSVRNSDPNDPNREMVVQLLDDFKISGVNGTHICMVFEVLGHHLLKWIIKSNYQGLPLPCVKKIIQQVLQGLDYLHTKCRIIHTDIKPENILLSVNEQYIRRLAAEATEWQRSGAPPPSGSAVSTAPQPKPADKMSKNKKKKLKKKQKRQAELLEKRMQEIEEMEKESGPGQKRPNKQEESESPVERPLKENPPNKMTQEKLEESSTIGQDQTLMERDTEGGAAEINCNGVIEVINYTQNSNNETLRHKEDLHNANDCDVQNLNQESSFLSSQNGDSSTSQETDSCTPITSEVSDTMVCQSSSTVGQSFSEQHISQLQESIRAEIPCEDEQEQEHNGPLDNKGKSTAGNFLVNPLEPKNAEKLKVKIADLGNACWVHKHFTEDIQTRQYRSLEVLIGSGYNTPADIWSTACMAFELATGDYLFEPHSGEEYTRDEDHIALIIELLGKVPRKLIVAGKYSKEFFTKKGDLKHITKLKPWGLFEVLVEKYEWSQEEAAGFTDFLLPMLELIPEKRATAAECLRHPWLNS

[3] = biological target: Serine/threonine-protein kinase PAK 6 (Homo sapiens) (UniProt Q9NQU5); test: Inhibition of PAK6 assessed as residual enzyme activity at 10 uM relative to untreated control; outline: as §1
Sequence of Serine/threonine-protein kinase PAK 6 (Homo sapiens) (Q9NQU5 whole entry, looked up): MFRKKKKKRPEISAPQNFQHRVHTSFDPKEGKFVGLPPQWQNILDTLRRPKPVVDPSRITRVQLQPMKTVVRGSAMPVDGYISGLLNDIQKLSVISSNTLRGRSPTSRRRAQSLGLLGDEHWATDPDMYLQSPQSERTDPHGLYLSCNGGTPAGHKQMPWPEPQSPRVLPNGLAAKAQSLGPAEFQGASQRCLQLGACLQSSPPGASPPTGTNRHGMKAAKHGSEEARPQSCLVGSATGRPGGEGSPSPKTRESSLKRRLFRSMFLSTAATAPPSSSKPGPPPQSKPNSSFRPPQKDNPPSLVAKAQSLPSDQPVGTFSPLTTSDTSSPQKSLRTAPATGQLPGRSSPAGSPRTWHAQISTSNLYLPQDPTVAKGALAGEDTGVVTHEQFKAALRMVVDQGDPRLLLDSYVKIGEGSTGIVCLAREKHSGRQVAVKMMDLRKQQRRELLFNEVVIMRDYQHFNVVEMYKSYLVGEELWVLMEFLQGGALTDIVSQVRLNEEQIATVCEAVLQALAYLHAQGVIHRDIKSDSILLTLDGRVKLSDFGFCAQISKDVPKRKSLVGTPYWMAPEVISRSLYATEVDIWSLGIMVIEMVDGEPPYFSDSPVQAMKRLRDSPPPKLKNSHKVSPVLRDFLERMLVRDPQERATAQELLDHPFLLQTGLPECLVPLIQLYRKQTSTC

[4] = biological target: Ribosomal protein S6 kinase alpha-3 (Homo sapiens) (UniProt P51812); test: Inhibition of RSK2 assessed as residual enzyme activity at 10 uM relative to untreated control
Sequence of Ribosomal protein S6 kinase alpha-3 (Homo sapiens) (P51812 whole entry): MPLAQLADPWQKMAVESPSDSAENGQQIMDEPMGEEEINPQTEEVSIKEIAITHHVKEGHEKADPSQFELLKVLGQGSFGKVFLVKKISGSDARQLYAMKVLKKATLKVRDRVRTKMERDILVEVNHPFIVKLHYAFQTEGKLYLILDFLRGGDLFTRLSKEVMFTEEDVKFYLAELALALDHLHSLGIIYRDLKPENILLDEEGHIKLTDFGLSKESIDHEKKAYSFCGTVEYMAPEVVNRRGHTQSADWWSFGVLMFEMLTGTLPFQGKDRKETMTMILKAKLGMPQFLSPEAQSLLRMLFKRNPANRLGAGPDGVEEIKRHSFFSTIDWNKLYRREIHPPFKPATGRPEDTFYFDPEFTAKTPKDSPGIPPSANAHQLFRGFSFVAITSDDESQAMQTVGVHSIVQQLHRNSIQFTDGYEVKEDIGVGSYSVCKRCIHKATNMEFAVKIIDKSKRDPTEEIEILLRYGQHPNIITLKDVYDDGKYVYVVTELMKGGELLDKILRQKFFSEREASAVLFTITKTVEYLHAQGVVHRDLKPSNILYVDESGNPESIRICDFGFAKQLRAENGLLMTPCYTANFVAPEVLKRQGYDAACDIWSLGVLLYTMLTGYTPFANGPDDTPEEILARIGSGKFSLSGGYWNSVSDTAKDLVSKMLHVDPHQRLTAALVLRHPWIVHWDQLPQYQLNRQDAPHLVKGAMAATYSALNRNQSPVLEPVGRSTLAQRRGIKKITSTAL

[5] = biological target: T1, Aurora kinase C (Homo sapiens) (UniProt Q9UQB9); test: Inhibition of AURORA C assessed as residual enzyme activity at 10 uM relative to untreated control
T1 sequence (whole entry): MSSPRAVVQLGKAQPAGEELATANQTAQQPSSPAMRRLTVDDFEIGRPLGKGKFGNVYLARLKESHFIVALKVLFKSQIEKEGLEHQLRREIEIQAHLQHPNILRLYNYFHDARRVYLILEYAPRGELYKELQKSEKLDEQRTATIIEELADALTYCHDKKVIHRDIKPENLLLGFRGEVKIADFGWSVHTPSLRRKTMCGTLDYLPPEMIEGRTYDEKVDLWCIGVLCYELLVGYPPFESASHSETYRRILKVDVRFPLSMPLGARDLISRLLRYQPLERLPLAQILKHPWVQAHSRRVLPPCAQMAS
Outline: (§2)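 Radiometric filter-binding assay at 21 °C for 30 min. Mix: 50 mM Tris/HCl pH 7.5, 0.1 mM EGTA, 0.1% 2-mercaptoethanol, 10 mM Mg acetate and [γ-33P]ATP (800 cpm/pmol) at 5 µM. Stopped with orthophosphoric acid and spotted on P81. Compound at 10 µM; activity given as % remaining versus no-inhibitor control, duplicates. Kinases human full-length unless noted.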

[6] = biological target: Calcium/calmodulin-dependent protein kinase type 1 (Homo sapiens) (UniProt Q14012); test: Inhibition of CaMK1 assessed as residual enzyme activity at 10 uM relative to untreated control
Sequence of Calcium/calmodulin-dependent protein kinase type 1 (Homo sapiens) (Q14012 whole entry, looked up): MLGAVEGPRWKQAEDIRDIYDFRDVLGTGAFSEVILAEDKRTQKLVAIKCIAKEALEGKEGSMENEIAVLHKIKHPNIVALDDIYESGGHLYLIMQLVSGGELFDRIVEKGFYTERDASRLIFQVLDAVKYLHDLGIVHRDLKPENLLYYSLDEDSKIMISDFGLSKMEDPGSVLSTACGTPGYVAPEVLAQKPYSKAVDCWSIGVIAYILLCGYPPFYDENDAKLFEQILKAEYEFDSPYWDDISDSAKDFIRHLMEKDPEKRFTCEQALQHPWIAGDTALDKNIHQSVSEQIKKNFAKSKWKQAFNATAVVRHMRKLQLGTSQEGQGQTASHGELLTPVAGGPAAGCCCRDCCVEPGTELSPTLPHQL

[7] = biological target: Calcium/calmodulin-dependent protein kinase kinase 1 (Homo sapiens) (UniProt Q8N5S9); test: Inhibition of CAMKKalpha assessed as residual enzyme activity at 10 uM relative to untreated control
Sequence of Calcium/calmodulin-dependent protein kinase kinase 1 (Homo sapiens) (Q8N5S9 whole entry, looked up): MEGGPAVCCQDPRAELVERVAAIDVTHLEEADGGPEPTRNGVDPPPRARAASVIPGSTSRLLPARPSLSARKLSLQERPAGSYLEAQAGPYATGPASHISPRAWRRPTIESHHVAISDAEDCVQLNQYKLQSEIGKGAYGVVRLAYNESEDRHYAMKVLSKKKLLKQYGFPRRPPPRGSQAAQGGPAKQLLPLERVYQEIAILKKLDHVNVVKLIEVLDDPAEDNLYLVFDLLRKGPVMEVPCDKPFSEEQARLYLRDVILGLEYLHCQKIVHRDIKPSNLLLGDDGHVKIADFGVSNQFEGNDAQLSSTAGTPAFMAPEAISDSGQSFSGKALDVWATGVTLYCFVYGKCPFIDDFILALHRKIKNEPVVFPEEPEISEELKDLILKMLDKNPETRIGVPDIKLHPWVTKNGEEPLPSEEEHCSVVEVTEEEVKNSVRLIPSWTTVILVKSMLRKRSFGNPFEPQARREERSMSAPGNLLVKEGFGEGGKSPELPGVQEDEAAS

[8] = biological target: Tyrosine-protein kinase CSK (Homo sapiens) (UniProt P41240); test: Inhibition of CSK assessed as residual enzyme activity at 10 uM relative to untreated control; outline: as §1
Sequence of Tyrosine-protein kinase CSK (Homo sapiens) (P41240 2-450 limits assumed): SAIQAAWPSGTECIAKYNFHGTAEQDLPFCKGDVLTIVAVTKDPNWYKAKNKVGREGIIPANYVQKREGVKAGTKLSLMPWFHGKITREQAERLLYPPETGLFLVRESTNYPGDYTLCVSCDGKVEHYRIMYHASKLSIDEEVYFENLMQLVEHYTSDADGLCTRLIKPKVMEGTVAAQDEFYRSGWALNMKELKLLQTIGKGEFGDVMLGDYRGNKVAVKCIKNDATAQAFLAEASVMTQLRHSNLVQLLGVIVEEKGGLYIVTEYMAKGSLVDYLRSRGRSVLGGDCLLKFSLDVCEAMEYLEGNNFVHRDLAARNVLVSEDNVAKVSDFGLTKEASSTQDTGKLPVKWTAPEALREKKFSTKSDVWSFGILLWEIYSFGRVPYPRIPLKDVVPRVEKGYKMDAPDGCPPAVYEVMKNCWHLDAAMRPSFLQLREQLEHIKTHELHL

[9] = biological target: Myosin light chain kinase, smooth muscle (Homo sapiens) (UniProt Q15746); test: Inhibition of smMLCK assessed as residual enzyme activity at 10 uM relative to untreated control
[10] = biological target: T2, Serine/threonine-protein kinase Nek2 (Homo sapiens) (UniProt P51955); test: Inhibition of NEK2alpha assessed as residual enzyme activity at 10 uM relative to untreated control
T2 sequence (whole entry): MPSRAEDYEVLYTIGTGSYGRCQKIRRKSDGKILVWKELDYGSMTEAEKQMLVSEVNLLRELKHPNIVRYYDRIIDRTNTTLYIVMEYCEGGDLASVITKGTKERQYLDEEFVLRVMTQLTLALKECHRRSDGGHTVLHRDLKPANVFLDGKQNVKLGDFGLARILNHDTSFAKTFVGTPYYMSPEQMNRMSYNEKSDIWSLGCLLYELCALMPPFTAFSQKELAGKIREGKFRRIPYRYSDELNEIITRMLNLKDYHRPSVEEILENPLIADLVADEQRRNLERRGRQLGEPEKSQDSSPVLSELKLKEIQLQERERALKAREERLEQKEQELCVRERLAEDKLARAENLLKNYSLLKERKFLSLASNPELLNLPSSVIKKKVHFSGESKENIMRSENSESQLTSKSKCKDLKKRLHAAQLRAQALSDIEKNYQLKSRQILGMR
Outline: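 Assayed with [γ-33P]ATP at 50 µM and 10 mM Mg acetate in 50 mM Tris/HCl pH 7.5, 0.1 mM EGTA, 0.1% 2-mercaptoethanol, 30 min, 21 °C. Phosphoric acid stop, P81 filter capture. ERK2 and Lck are mouse; AMPK is rat. 10 µM compound; % activity remaining relative to control without inhibitor, duplicates.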

[11] = biological target: RAC-alpha serine/threonine-protein kinase (Homo sapiens) (UniProt P31749); test: Inhibition of PKBalpha assessed as residual enzyme activity at 10 uM relative to untreated control; outline: as §2
Sequence of RAC-alpha serine/threonine-protein kinase (Homo sapiens) (P31749 whole entry): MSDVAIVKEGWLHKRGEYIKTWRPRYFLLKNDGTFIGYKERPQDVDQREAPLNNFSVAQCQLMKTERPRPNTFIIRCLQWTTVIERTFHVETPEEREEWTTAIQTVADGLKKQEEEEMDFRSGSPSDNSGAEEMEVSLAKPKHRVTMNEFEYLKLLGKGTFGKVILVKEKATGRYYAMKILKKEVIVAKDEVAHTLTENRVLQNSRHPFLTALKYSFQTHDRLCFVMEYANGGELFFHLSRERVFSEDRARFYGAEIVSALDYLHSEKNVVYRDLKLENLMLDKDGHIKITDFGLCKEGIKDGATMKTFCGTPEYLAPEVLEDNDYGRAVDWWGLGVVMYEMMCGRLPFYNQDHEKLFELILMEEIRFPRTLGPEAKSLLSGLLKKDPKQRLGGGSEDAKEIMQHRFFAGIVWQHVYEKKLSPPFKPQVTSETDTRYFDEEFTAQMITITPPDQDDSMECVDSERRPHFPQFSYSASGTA

[12] = biological target: T3, Serine/threonine-protein kinase Sgk1 (Homo sapiens) (UniProt O00141); test: Inhibition of SGK1 assessed as residual enzyme activity at 10 uM relative to untreated control
T3 sequence (whole entry): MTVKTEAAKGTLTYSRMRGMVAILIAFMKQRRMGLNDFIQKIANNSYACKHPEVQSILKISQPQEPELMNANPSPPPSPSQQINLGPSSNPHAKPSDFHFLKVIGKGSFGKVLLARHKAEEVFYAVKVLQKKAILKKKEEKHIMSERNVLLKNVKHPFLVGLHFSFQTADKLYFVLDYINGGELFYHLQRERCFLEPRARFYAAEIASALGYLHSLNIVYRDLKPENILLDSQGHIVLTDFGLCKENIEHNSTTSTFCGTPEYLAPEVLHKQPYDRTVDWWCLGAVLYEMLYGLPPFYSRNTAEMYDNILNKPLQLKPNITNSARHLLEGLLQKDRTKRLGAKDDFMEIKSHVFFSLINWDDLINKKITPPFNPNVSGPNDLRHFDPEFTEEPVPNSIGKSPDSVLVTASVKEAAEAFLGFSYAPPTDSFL
Outline: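 Buffer Tris/HCl pH 7.5, EGTA and 2-mercaptoethanol. 30 min at 21 °C, compound at 10 µM. P81 filter read-out. Residual activity versus control, duplicates.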

RSK1 (Rattus norvegicus) = test: Inhibition of RSK1 assessed as residual enzyme activity at 10 uM relative to untreated control

Sequence of Mitogen-activated protein kinase 9 (Homo sapiens) (P45984 whole entry, looked up): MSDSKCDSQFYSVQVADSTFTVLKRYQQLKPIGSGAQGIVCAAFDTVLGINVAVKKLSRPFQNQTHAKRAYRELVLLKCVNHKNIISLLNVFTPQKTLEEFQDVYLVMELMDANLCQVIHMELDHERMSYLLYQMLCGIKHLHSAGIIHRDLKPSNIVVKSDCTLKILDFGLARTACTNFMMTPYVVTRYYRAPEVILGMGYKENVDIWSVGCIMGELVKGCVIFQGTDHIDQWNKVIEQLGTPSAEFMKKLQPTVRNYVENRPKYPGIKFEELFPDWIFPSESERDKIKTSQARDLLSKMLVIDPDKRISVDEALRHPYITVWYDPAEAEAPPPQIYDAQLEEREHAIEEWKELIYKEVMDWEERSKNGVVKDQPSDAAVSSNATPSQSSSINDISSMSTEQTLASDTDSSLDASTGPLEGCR

Activity [1] | Activity [2] | Activity [3] | Activity [4] | Activity [5] | Activity [6] | Activity [7] | Activity [8] | Activity [9] | Activity [10] | Activity [11] | Activity [12] | Activity (RSK1 (Rattus norvegicus)) | Compound
128% | 84% | 94% | 77% | 79% | 71% | 42% | 74% | 60% | 88% | 96% | 64% | – | O=Cc1c[nH]c2c1ccc1c3ccccc3[nH]c12
130% | 94% | 91% | 107% | 99% | 80% | 92% | 72% | 82% | 96% | 110% | 102% | 99% | c1ccc2c(c1)[nH]c1c3cc[nH]c3ccc21
118% | 90% | 92% | 99% | 85% | 29% | 76% | 98% | 86% | 104% | 120% | 82% | 105% | c1ccc2c(c1)[nH]c1c2ccc2cc[nH]c21
111% | 93% | 99% | 78% | 104% | 36% | 90% | 87% | 91% | 100% | 112% | 105% | 120% | O=Cc1c[nH]c2ccc3c4ccccc4[nH]c3c12
